Our source for the cytotoxicity values is ChEMBL document CHEMBL4513216, “Probing the Open Global Health Chemical Diversity Library for Multistage-Active Starting Points for Next-Generation Antimalarials” (ACS Infect Dis, 2020).

The nature of this series: Toxicity liver stage against HepG2, at 10uM. Also noted: test concentration 10 uM, cell line HepG2-A16-CD81EGFP. In kind it is cell-based. Particulars: human, HepG2-A16-CD81EGFP cells; read-out: INHIBITION
The gist of the method: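 Uninfected HepG2-A16-CD81EGFP cells, 3 × 10^3 per well, 1536-well, plated on prespotted compound at 10 μM final, parasite-free screening media added to match infected plates; puromycin 10 μM positive, DMSO 0.5% negative; run in parallel with 48 h PbLuc assay at 37 °C, 5% CO2; viability by CellTiter-Glo luminescence, normalized to controls.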
In the case of `CSc1ccc2cc(CN(C)CCCN(C)C)c(=O)[nH]c2c1`, the cytotoxicity at 10 µM is -2.72%.
To `Cc1nccn1CCN1C(=O)CC2(CCCC2)CC1=O` belongs -2.11%; to `O=S(=O)(c1ccccc1)N1CCC[C@]2(C[C@H](OCC3CC3)CO2)C1`, -75.9%; to `COc1c(C2CCCN2CC(=O)N2CCCCC2)c(C)nn1C` (configuration not stated), 0.113%.
To `CN(C(=O)c1ccc2c(c1)nc(N1CC[C@H](O)C1)n2C)C1CCSCC1` belongs -13%; to `CC(=O)N1CCCC(C(=O)Nc2ccccc2Cc2ccccc2)C1` (configuration not stated), 3.88%; to `CC(C)(C)C(O)CN1CCN(CC(=O)NCC(F)(F)F)CC1` (configuration not stated), -10.2%.
For the compound `O=C(Nc1ccccn1)c1nc(N2CCCC2)ncc1Cl`, the cytotoxicity at 10 µM is -8.77%.
To `O=C(O)C1(Oc2cccc(F)c2)CCN(c2ccncc2)CC1` belongs 0.423%; to `Cc1cc(C)n(CC2CCCN2CC(=O)N(C)Cc2ccc(C)o2)n1` (configuration not stated), -15.4%; to `Cc1ccoc1C(=O)N1CCn2cc(CN3CCCC3)nc2C1`, -79.6%.
To `O=C(NCc1cccnc1)[C@H]1C[C@@H]2CCN(c3ccncn3)C[C@H]2O1` belongs 7.95%; to `CO[C@H]1CO[C@@]2(CCCN(C(=O)N3CCCC3)C2)C1`, -108%; to `CCNC(=O)[C@@H]1C[C@H](N)CN1c1cc(C(F)(F)F)nc(N2CCCC2)n1`, -3.97%.
To `COCCN(CCC#N)S(=O)(=O)c1cc(F)cc(F)c1` belongs -3.32%; to `O=c1[nH]c2cn(-c3cccc(F)c3)c(=O)n2n1Cc1ccccc1Cl`, 4.9%; to `COCCN(C)C(=O)c1ccc(OC)cc1O`, -3.19%.
On to `CN(C)C(=O)c1cccc(NC(=O)Cc2cc(F)ccc2F)n1`, for which the cytotoxicity at 10 µM is -2.64%.
In the case of `COc1cccc2c1OCC(NCCc1cnn(-c3ccccc3)c1)C2` (configuration not stated) it was -0.6%; in that of `O=C(NCc1cccnc1)[C@@H]1C[C@H]2[C@H](CCN2c2ncc(F)cn2)O1`, -85.3%; in that of `CCCn1nnnc1COC(=O)C1COc2ccc(Cl)cc2C1` (configuration not stated), -8.68%.
In the case of `Cc1nc(NCCc2ccccc2)cc(C(=O)N2CCOCC2)n1` it was -3.01%.
Consider `Cc1cc(-c2c(C)c(-c3cnn(C)c3)nc(N)c2C#N)oc1C`, for which the cytotoxicity at 10 µM is -93.5%.
Regarding `CCc1noc(C(C)N2CCOCC2)n1` (configuration not stated), the cytotoxicity at 10 µM is -6.5%.
Turning to `O=S(=O)(c1cn[nH]c1)N1CCC(O)(CN2CCOCC2)C1` (configuration not stated), the cytotoxicity at 10 µM was determined as 2.5%.
Turning to `COc1ncccc1C1CC(=O)NCc2nc3ccccn3c21` (configuration not stated), the cytotoxicity at 10 µM was -5.72%.
In the case of `CS(=O)(=O)Cc1nc(CN2CC=C(c3ccccc3)CC2)cs1` it was 5.27%.
As for `COC[C@@]12CCC[C@@H]1CN(C(=O)COc1ccccc1OC)C2`, the cytotoxicity at 10 µM was -106%.
In the case of `O=C(Cc1ccon1)Nc1cncc(Br)c1O` it was 7.06%; in that of `CCc1nc(N)sc1C(=O)N1CCCC(CCc2ccccc2C)C1` (configuration not stated), 6.46%.
For the compound `Cc1ccc(C(=O)N2Cc3ccccc3C2)cc1N1CCNC1=O`, the cytotoxicity at 10 µM is -13.9%.
To `Cc1nc(C)c(C(=O)N2CCCC2c2nc(O)cc(C(C)C)n2)s1` (configuration not stated) belongs -29.4%; to `CN1CCN(c2nsc(-c3cccnc3)c2C#N)CC1`, 0.916%; to `O=C(c1nc2c(s1)CCCN2CC1CC1)N1CCOCC1`, 11.2%.
In the case of `COc1ncccc1CN1CCn2c(Cn3cncn3)cnc2C1` it was -3.17%; in that of `COc1c(Br)c(CC2CC(CO)=NO2)c(Br)c2c1OCO2` (configuration not stated), 6.97%.
`Cc1cc(C)n(CCCNc2ncnc3c2NC(=O)CN3)n1`: the cytotoxicity at 10 µM came to 8.71%.
To `CC(C)(C)C(N)C1=NC(=C2N=CN=N2)NO1` (configuration not stated) belongs -16.9%.
For the compound `Cc1cc(S(=O)(=O)N2CCC(N3CCC(O)C3)CC2)c(Cl)cc1Cl` (configuration not stated), the cytotoxicity at 10 µM is 0.944%.
To `O=C(CN1CCCCC1)Nc1ncc(Br)cc1Br` belongs -9.58%; to `CCNC(=O)CCCC(=O)N1CCc2cc(Cl)cc(Cl)c2C1`, -15.1%; to `Cn1c(=O)oc2ccc(S(=O)(=O)N3CCC(c4ccccc4)C3)cc21` (configuration not stated), 5.43%.
In the case of `Cc1cc(C)nc(C2CCN(C(=O)c3cnco3)C2)n1` (configuration not stated) it was -4.22%.
In the case of `c1ccc(COC[C@@]23CCC[C@@H]2CN(Cc2ccccn2)C3)nc1`, the cytotoxicity at 10 µM was 1.39%.
To `CS(=O)(=O)c1ccc(CNCC2CCN(CCO)CC2)cc1` belongs -18.8%; to `CC(=O)N1CC2(CCN(C(=O)c3ccc4c(c3)OCCO4)CC2)C1`, -11.8%; to `CC(C)(C)c1noc(CCC(=O)N2CCN(Cc3ccc(Cl)s3)CC2)n1`, 3.36%.
Turning to `CC(C)N(C)C(=O)c1ccc(Cl)c(NC(=O)C2CCC2)c1`, the cytotoxicity at 10 µM was -2.74%.
To `CC1CCN(c2nc3cn(C4CCS(=O)(=O)C4)c(=O)c-3c[nH]2)CC1` (configuration not stated) belongs -14.2%; to `CC(NC(=O)COc1ccccc1C(=O)O)c1ccc(F)cc1` (configuration not stated), -1.11%; to `CC(C)(C)n1ncc(NCC(O)c2ccc(F)c(F)c2)c(Cl)c1=O` (configuration not stated), 54.1%.
In the case of `Cc1nc(N2CCOCC2)ncc1-c1cc(O)nc(N2CCCC2)n1` it was 7.63%.
`Cc1cc(=O)n2ncnc2n1CC(O)c1cc(Cl)ccc1Cl` (configuration not stated): the cytotoxicity at 10 µM was determined as 3.19%.
Take `CCn1ccnc1CN(C)C(=O)Cn1ccc2ccccc2c1=O`: the cytotoxicity at 10 µM was 2.37%.
To `CCC(=O)NC1CCCN(Cn2nc(C(C)(C)C)ccc2=O)C1` (configuration not stated) belongs -1.69%; to `CCn1cnnc1CNC(=O)N1CCC(CN2CCCCCC2)CC1`, -8.57%.
In the case of `O=c1[nH][nH]cc1-c1ccnc(NCCc2ccc(F)cc2)n1` it was 3.44%; in that of `CN(C)C(=O)C1CN(c2ncccn2)CCN1C` (configuration not stated), -0.419%.
With `O=C(N1CCOCC1)N1CCCC2(CCCNC2)C1` (configuration not stated), the cytotoxicity at 10 µM came to 0.817%.
Turning to `Cn1cc(S(=O)(=O)NC(=O)C2(c3cccc(Cl)c3)CC2)cn1`, the cytotoxicity at 10 µM was -10%.
In the case of `Cc1cc(C(=O)N2CCCN(Cc3cnn(C(C)C)c3)CC2)no1` it was 0.243%; in that of `O=C(NCCNCc1cccc2c1OCCCO2)C1CCCC1`, 8.08%; in that of `Cc1cc(SC(C)(C)C)ccc1NCC(=O)NC(N)=O`, -17.1%.
To `CC1Cn2c(nc3c2c(=O)[nH]c(=O)n3C)O1` (configuration not stated) belongs 1.26%.
For `CC(NC(=O)NCCCN(C)S(C)(=O)=O)c1cccnc1` (configuration not stated), the cytotoxicity at 10 µM is -12.5%.
In the case of `O=C(c1cncs1)N1CCCC1c1ccn[nH]1` (configuration not stated) it was -11.9%; in that of `CS(=O)(=O)N1C[C@H]2CC[C@@H](C1)N(C(=O)Cn1ccc3ccccc31)C2`, -1.38%.
To `Cc1nc(CNCC2CN(C)CCO2)cs1` (configuration not stated) belongs -9.16%; to `Cc1nccc(-c2cccc(NCC(=O)N3CCCCCCC3)c2)n1`, -0.513%; to `Cc1cnn(CC2CN(Cc3cccc(C(=O)N(C)C)c3)CCO2)c1` (configuration not stated), -1.73%.
To `Cc1cnc(CCNC(Cc2ccncc2)C(F)(F)F)s1` (configuration not stated) belongs 24.4%; to `CS(=O)(=O)N1CCC(C(=O)NC(Cc2ccsc2)c2nccs2)CC1` (configuration not stated), 4.04%.
As to `CSCCC(=O)N1CCN(CC(C)O)CC1` (configuration not stated), the cytotoxicity at 10 µM was -5.64%.
In the case of `CC(C)CC(=O)NCCCn1cncn1` it was -18.9%; in that of `CNCc1n[nH]c(=O)n1CC1CCCCC1`, -46.5%.
In the case of `Cc1cc(CC(=O)NC(C)c2ccc(OCC3CC3)c(F)c2)n[nH]1` (configuration not stated) it was 4.75%; in that of `Cc1cc(C(F)(F)F)nn1CC(C)C(=O)Nc1ccccn1` (configuration not stated), 9.84%.
To `Cc1nnc(N2CCN(C(=O)NC3CC3)CC2)c(C(N)=O)c1C` belongs 4.34%; to `Cc1[nH]c2ccccc2c1-c1ccnc(N[C@@H](CO)C(C)C)n1`, -4.19%; to `CCN(CC)c1ncccc1CNC(=O)c1cnn(CC)c1`, -8.2%.
On to `COc1cc(N2CCC3(CC2)OCC(=O)NC3C)ncn1` (configuration not stated), for which the cytotoxicity at 10 µM stood at 1.95%.
In the case of `Cc1occc1C(=O)N1CCC2(CCC2NC(=O)c2ccn(C)c2)CC1` (configuration not stated) it was -1.75%; in that of `N#Cc1ccnc(N2CCN(CC(O)c3ccc(F)cc3F)CC2)c1` (configuration not stated), -0.626%; in that of `Cc1ccc(-c2cc(-c3c(C)nn(CCO)c3C)c(C#N)c(N)n2)cc1`, 15%.
For `Cc1noc(-c2cccnc2N(C)Cc2cc(C)on2)n1`, the cytotoxicity at 10 µM is -5.1%.
As to `COc1ccc(C(O)CNC(=O)NCCc2csc(C)n2)cc1` (configuration not stated), the cytotoxicity at 10 µM is -6.16%.
In the case of `C=C(C)COc1cccc(C(=O)N2CCC3(CC2)CN(C)CCN3C)c1` it was -52.4%.
To `CCCn1ncc(C(=O)N2CCN([C@H]3CCCC[C@@H]3O)CC2)c1C` belongs -137%; to `OC(CN(Cc1ccccc1)Cc1cccnc1)c1cccs1` (configuration not stated), 4.01%.
Turning to `Cc1cc2ccccc2n1CCC(=O)NCc1ncc[nH]1`, the cytotoxicity at 10 µM is 4.37%.
As to `Cc1nc(C)c(C(=O)N2CCc3nc4sc(C)cc4c(=O)n3CC2)o1`, the cytotoxicity at 10 µM was -9.31%.
Consider `CC(=O)N1C[C@H](NC(=O)c2csc(C(C)C)c2)[C@@H](C(C)C)C1`, for which the cytotoxicity at 10 µM was -18.2%.
To `CCS(=O)(=O)N1CCN(CC2CC2)c2ncccc2C1` belongs 7.97%; to `Cc1noc(C)c1C(=O)N1C[C@@H]2CN(Cc3cccnc3)CCO[C@@H]2C1`, 5.75%.
For `Cc1cc(C(F)(F)F)nc(CCNc2nc(C)nc3c2cnn3C)n1`, the cytotoxicity at 10 µM was 4.79%.
To `Cc1ccc(C)c(C(=O)NC2CCC(N3C(=O)CCC3=O)CC2)c1` (configuration not stated) belongs 3.38%; to `CN(C)c1cc2c(nn1)CCN(C(=O)c1cc3c(s1)CCCC3)C2`, -6.3%.
